ChEMBL document CHEMBL1156239, “Synthesis, anticonvulsant and antimicrobial activities of some new 2-acetylnaphthalene derivatives” (Bioorg Med Chem, 2010)
Values after ≈ are worked out from the molar mass of the structure shown. Active and inactive are the calls of the source. The calls are words filed in the database; no cut-off is given here.

Columns and labels:
Rattus norvegicus [1] = test: Neurotoxicity in Sprague-Dawley rat assessed as time to peak effect at 10 to 30 mg/kg, ip after 0.25 to 4 hrs by rotarod test; format: toxicity, organism-based; parameters: route intraperitoneal; details: in vivo
Rattus norvegicus [2] = test: Anticonvulsant activity in Sprague-Dawley rat assessed as time to peak effect for inhibition of maximal electroshock-induced seizures at 30 mg/kg, ip; format: functional; details: route intraperitoneal
[3] = Neurotoxicity in ip dosed CF1 mouse after 0.25 hrs by rotarod test; format: toxicity, organism-based; details: in vivo
Outline: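 TD50 was determined at the time of peak effect in male albino animals. Compound was suspended in 0.5% methylcellulose and given ip. Neurotoxicity was read by rotarod in CF#1 mice and by positional sense, gait and stance in Sprague-Dawley rats. Groups of at least 8 received graded doses spanning 0–100% toxicity.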

Rattus norvegicus [4] = test: Anticonvulsant activity in ip dosed Sprague-Dawley rat assessed as inhibition of maximal electroshock-induced seizures after 0.5 hrs; format: functional
[5] = Therapeutic index, ratio of TD50 for CF1 mouse to ED50 for CF1 mouse
Outline: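 Ratio of TD50 to ED50, both from ip dosing at the time of peak effect, with groups of at least 8 per dose and Finney probit analysis. […] Toxicity was read by rotarod in mice and by positional sense, gait and stance in rats.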

Enterococcus faecalis = test: Antibacterial activity against Enterococcus faecalis ATCC 29212 after 24 hrs by broth microdilution method; format: functional; details: ATCC 29212, 24 h
Outline: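 Broth microdilution in Mueller Hinton broth; compound stocks in DMSO, diluted into test medium. Plates incubated at 35 °C and read visually after 24 h. MIC taken as lowest concentration preventing visible growth. Ampicillin reference.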

Mus musculus [6] = test: Anticonvulsant activity in CF1 mouse assessed as inhibition of maximal electroshock-induced seizures at 300 mg/kg, ip after 4 hrs; format: functional, organism-based; parameters: dose 300 mg/kg
Outline: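 Male albino CF#1 mice (18–25.5 g), compound suspended in 0.5% methylcellulose, given ip 0.5 h or 4 h before test. Eyes treated with 0.5% tetracaine HCl in saline; corneal-type MES at 60 Hz, 50 mA for 0.2 s; protection scored as animals protected/tested.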

Mus musculus [7] = test: Neurotoxicity in CF1 mouse at 30 mg/kg, ip after 0.5 hrs by rotarod test; format: toxicity, organism-based; parameters: dose 30 mg/kg, route intraperitoneal; details: in vivo
Outline: (§1)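 Male albino CF#1 mice (18–25.5 g) dosed ip with compound suspended in 0.5% methylcellulose, 0.5 h or 4 h before testing; neurotoxicity assessed by rotarod, scored as number toxic/number tested.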

Mus musculus [8] = test: Neurotoxicity in CF1 mouse at 100 mg/kg, ip after 0.5 hrs by rotarod test; format: toxicity, organism-based; parameters: dose 100 mg/kg, route intraperitoneal; details: in vivo; outline: as §1
Mus musculus [9] = test: Neurotoxicity in CF1 mouse assessed as ability to grasp rotarod at 300 mg/kg, ip after 4 hrs by rotarod test; format: toxicity, organism-based; parameters: dose 300 mg/kg, route intraperitoneal; details: in vivo
Outline: (§2)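 Male albino CF#1 mice (18–25.5 g), free access to food and water except during testing, under NINDS Anticonvulsant Screening Program procedures. Compounds were suspended in 0.5% methylcellulose and given ip. Neurotoxicity was scored by rotarod 0.5 h and 4 h after dosing, at screening doses of 30, 100 or 300 mg/kg. Results are reported as affected/tested animals.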

Mus musculus [10] = test: Neurotoxicity in CF1 mouse assessed as mortality at 300 mg/kg, ip after 4 hrs by rotarod test; format: toxicity, organism-based; parameters: dose 300 mg/kg, route intraperitoneal; details: in vivo; outline: as §2
Rattus norvegicus [11] = test: Neurotoxicity in Sprague-Dawley rat at 30 mg/kg, po after 4 hrs by rotarod test; format: toxicity, organism-based; parameters: dose 30 mg/kg, route oral; details: in vivo

CC(C)CC(=O)OC(Cn1ccnc1)c1ccc2ccccc2c1 (configuration not stated)
Activity (Rattus norvegicus [1]): Non-toxic
Time (Rattus norvegicus [2]): 0.5 h
TD50 at 0.25 h [3]: 124 mg/kg
ED50 (Rattus norvegicus [4]): 20.4 mg/kg
selectivity ratio [5]: 3.22
MIC (Enterococcus faecalis): 64 µg/mL (≈ 199 µM)
inhibition (Mus musculus [6]): Active
Activity (Mus musculus [7]): Non-toxic
Activity (Mus musculus [8]): Non-toxic
Activity (Mus musculus [9]): Toxic
Activity (Mus musculus [10]): Toxic
Activity (Rattus norvegicus [11]): Non-toxic
